Results published in ChEMBL document CHEMBL3112577, “Discovery of novel chiral diazepines as bombesin receptor subtype-3 (BRS-3) agonists with low brain penetration” (Bioorg Med Chem Lett, 2014).
Converted amounts (≈) assume the structure as drawn.

Assays:
[1] = Octanol-phosphate buffered saline distribution coefficient, log D of the compound at pH 7.4; type: physicochemical
Outline: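 LogD was measured as partitioning between 1-octanol and phosphate-buffered saline at pH 7.4.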

[2] = molecular target: T1, Bombesin receptor subtype-3 (Mus musculus, UniProt O54798); assay: Agonist activity at mouse BRS-3 expressed in CHOK1 cells after 1 hr by HTRF assay; type: cell-based, CHO-K1
T1 sequence (O54798 whole entry): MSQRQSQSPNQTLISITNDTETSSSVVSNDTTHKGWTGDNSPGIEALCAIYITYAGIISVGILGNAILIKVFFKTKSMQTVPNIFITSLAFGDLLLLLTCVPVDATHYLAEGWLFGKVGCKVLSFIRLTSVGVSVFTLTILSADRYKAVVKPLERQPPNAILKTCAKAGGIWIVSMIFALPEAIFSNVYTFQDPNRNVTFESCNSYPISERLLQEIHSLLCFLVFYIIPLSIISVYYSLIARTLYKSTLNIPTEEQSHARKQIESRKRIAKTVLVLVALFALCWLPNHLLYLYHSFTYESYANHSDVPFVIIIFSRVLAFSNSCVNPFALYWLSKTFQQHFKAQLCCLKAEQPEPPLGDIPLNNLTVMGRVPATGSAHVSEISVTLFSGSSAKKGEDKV
Outline: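 CHO-K1 cells stably expressing mouse BRS-3 were plated at 200,000 cells/well and grown 24 h at 37 °C in CO₂. Compounds in HAM with 0.1% BSA plus 20 mM LiCl were added for 1 h at 37 °C. IP1 was detected by HTRF with d2-IP1 and cryptate anti-IP1 antibody after overnight at 4 °C in the dark, read as the 665/620 nm ratio and converted with on-plate IP1 standards. EC50 came from a nonlinear curve fit, averaged over at least 3 runs.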

[3] = molecular target: T2, Bombesin receptor subtype-3 (Homo sapiens, UniProt P32247); assay: Agonist activity at human BRS-3 expressed in CHOK1 cells after 1 hr by HTRF assay; type: cell-based, CHO-K1
T2 sequence (P32247 whole entry): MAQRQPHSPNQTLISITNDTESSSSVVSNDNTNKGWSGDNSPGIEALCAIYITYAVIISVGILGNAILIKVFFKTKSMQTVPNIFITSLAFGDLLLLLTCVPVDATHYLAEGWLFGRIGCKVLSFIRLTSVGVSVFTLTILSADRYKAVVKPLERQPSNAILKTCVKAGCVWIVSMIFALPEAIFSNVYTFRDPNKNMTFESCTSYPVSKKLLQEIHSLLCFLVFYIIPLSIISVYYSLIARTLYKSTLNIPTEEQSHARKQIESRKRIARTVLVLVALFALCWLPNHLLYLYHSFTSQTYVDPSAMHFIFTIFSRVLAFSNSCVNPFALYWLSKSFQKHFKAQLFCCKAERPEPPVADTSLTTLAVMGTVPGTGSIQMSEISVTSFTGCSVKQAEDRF

[4] = Ratio of drug level in brain to plasma of mouse at 30 mg/kg, po after 2.5 hrs; type: ADME, organism-based; design: dose 30 mg/kg, route oral
Outline: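 Mice given a single oral dose of 30 mg/kg. Brain and plasma concentrations were measured 2.5 h after dosing, and Kp brain was taken as the brain-to-plasma concentration ratio.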

[5] = Half life in mouse at 10 mg/kg, po; type: ADME, organism-based; design: dose 10 mg/kg, route oral; settings: in vivo
Outline: (§1)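 Two mice per compound given 10 mg/kg orally in DMA/PG/(20%HPbCD/saline) 10/10/80; values are the average of the 2 mice.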

[6] = Metabolic stability in mouse liver microsomes assessed as compound remaining after 0.5 hrs; type: ADME, Microsome; settings: read-out: Stability
Outline: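 Compound was incubated 0.5 h with mouse liver microsomes and the percentage of parent remaining was reported.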

[7] = AUC in mouse at 10 mg/kg, po; type: ADME, organism-based; design: dose 10 mg/kg, route oral; settings: plasma; outline: as §1
[8] = Cmax in mouse at 10 mg/kg, po; type: ADME, organism-based; design: dose 10 mg/kg, route oral; settings: in vivo; outline: as §1
[9] = Fraction unbound in mouse plasma; type: ADME, cell-free
[10] = Solubility of the compound in JP1; type: physicochemical
[11] = Solubility of the compound in JP2; type: physicochemical

| Compound | logD [1] | EC50 [2] [nM] | EC50 [3] [nM] | also measured |
| --- | --- | --- | --- | --- |
| O=C(O)C[C@@H]1c2ccc(C(F)(F)F)nc2NCCN1C(=O)Cc1cccc(Oc2ccccc2)c1 | 1.2 | 3.4 | 1.6 | – |
| CC(C)Oc1cccc(CC(=O)N2CCNc3nc(C(F)(F)F)ccc3C2)c1 | – | 569 | 381 | – |
| O=C(Cc1cccc(Oc2ccncc2)c1)N1CCNc2nc(C(F)(F)F)ccc2C1 | 3.3 | 621 | 977 | – |
| CC(C)COc1cccc(CC(=O)N2CCNc3nc(C(F)(F)F)ccc3C2)c1 | 4.3 | 62 | 70 | – |
| O=C(Cc1cccc(Oc2ccccc2)c1)N1CCNc2nc(C(F)(F)F)ccc2C1CO (stereo not given) | 4.1 | 19 | 12 | – |
| CC(=O)N1Cc2ccccc2N(Cc2ccccc2)CC1C(C)C (stereo not given) | – | 256 | 916 | – |
| CC(C)C1CN(Cc2ccccc2)c2ccccc2CN1C(=O)Nc1cccc(N2CCOCC2)c1 (stereo not given) | – | 34 | 131 | – |
| O=C(Cc1cccc(Oc2ccccc2F)c1)N1CCNc2nc(C(F)(F)F)ccc2C1 | 4.5 | 3.5 | 6.9 | – |
| CC(C)COc1cccc(CC(=O)N2CCNc3nc(C(F)(F)F)ccc3[C@H]2CC(=O)O)c1 | 0.9 | 62 | 17 | Kp at 2.5 h [4]: 0.043; half-life [5]: 3.7 h; remaining at 0.5 h [6]: 70%; AUC [7]: 390 ng·h/mL; Cmax [8]: 360 ng/mL; fraction unbound [9]: 0.033; solubility [10]: 40 µg/mL (≈ 85.9 µM); solubility [11]: 810 µg/mL (≈ 1740 µM) |
| O=C(O)C[C@H]1c2ccc(C(F)(F)F)nc2NCCN1C(=O)Cc1cccc(Oc2ccccc2)c1 | 1.2 | 3120 | 2070 | – |
| O=C(Cc1cccc(OC2CCCCC2)c1)N1CCNc2nc(C(F)(F)F)ccc2C1 | 4.4 | 8.7 | 8.1 | – |
| O=C(Cc1cccc(Oc2cccnc2)c1)N1CCNc2nc(C(F)(F)F)ccc2C1 | 3.2 | 106 | 156 | – |
| O=C(O)C1c2ccc(C(F)(F)F)nc2NCCN1C(=O)Cc1cccc(Oc2ccccc2)c1 (stereo not given) | – | 2260 | 1560 | – |
| O=C(Cc1cccc(Oc2ccccc2)c1)N1CCNc2nc(C(F)(F)F)ccc2C1CCO (stereo not given) | – | 11 | 11 | – |
| COc1cccc(CC(=O)N2CCNc3nc(C(F)(F)F)ccc3C2)c1 | – | 1780 | 2040 | – |
| Cc1ccc(Oc2cccc(CC(=O)N3CCNc4nc(C(F)(F)F)ccc4C3)c2)cc1 | > 4.8 | 1 | 1.3 | – |
| O=C(Nc1cccc(Oc2ccccc2)c1)N1CCNc2nc(C(F)(F)F)ccc2C1 | – | 1380 | 4380 | – |

| Compound | logD [1] | EC50 [2] [nM] | EC50 [3] [nM] | also measured |
| --- | --- | --- | --- | --- |
| O=C(Cc1cccc(OC2CCCC2)c1)N1CCNc2nc(C(F)(F)F)ccc2C1 | – | 100 | 41 | – |
| CC(C)(C)c1ccc(C(=O)N2Cc3ccc(C(F)(F)F)nc3Nc3ccccc32)cc1 | – | > 10000 | > 10000 | – |
| O=C(Cc1cccc(Oc2ccc(F)cc2)c1)N1CCNc2nc(C(F)(F)F)ccc2C1 | 4.6 | 2.7 | 3.6 | – |
| CC(C)(C)c1ccc(CC(=O)N2Cc3ccc(C(F)(F)F)nc3Nc3ccccc32)cc1 | – | 227 | 48 | – |
| CC(C)(O)c1nc(-c2cccc3c2N(S(=O)(=O)c2ccc(OC(F)(F)F)cc2)Cc2ccc(C(F)(F)F)nc2N3)no1 | – | 22 | 1.4 | – |
| Cc1ccc(Oc2cccc(CC(=O)N3CCNc4nc(C(F)(F)F)ccc4C3)c2)cn1 | 3.6 | 2.8 | 9.5 | – |
| O=C(Cc1cccc(Oc2ccccc2)c1)N1Cc2ccc(C(F)(F)F)nc2Nc2ccccc21 | – | 46 | 25 | – |
| O=C(Cc1cccc(Oc2cccc(F)c2)c1)N1CCNc2nc(C(F)(F)F)ccc2C1 | 4.8 | 8.7 | 6.8 | – |
| O=C(Cc1ccc(Oc2ccccc2)cc1)N1Cc2ccc(C(F)(F)F)nc2Nc2ccccc21 | – | > 10000 | 368 | – |
| CCOc1cccc(CC(=O)N2CCNc3nc(C(F)(F)F)ccc3C2)c1 | – | 1210 | 2050 | – |
| O=C(O)C[C@@H]1c2ccc(C(F)(F)F)nc2NCCN1C(=O)Cc1cccc(Oc2ccc(F)cc2)c1 | 1.2 | 2.7 | 1.7 | – |
| CC(C)(C)COc1cccc(CC(=O)N2CCNc3nc(C(F)(F)F)ccc3C2)c1 | – | 121 | 199 | – |
| O=C(Cc1cccc(Oc2ccccc2)c1)N1CCNc2nc(C(F)(F)F)ccc2C1 | 4.5 | 12.2 | 8.5 | Kp at 2.5 h [4]: 0.72; half-life [5]: 0.82 h; remaining at 0.5 h [6]: 0.7%; AUC [7]: 41 ng·h/mL; Cmax [8]: 60 ng/mL; fraction unbound [9]: 0.0067; solubility [10]: 11 µg/mL (≈ 25.7 µM); solubility [11]: 5.1 µg/mL (≈ 11.9 µM) |
| Cc1ccc(Oc2cccc(CC(=O)N3CCNc4nc(C(F)(F)F)ccc4[C@H]3CC(=O)O)c2)cn1 | 0.3 | 3.5 | 1.7 | Kp at 2.5 h [4]: 0.002; half-life [5]: 2.6 h; remaining at 0.5 h [6]: 94%; AUC [7]: 200 ng·h/mL; Cmax [8]: 90 ng/mL; fraction unbound [9]: 0.046; solubility [10]: 960 µg/mL (≈ 1920 µM); solubility [11]: 950 µg/mL (≈ 1900 µM) |
| CCCCOc1cccc(CC(=O)N2CCNc3nc(C(F)(F)F)ccc3C2)c1 | – | 52 | 59 | – |
| O=C(O)CC1c2ccc(C(F)(F)F)nc2NCCN1C(=O)Cc1cccc(Oc2ccccc2)c1 (stereo not given) | 1.2 | 15 | 13 | – |
| O=C(Cc1cccc(Oc2ccccn2)c1)N1CCNc2nc(C(F)(F)F)ccc2C1 | 3.2 | 244 | 254 | – |
